Experimental data from different studies.
Compare with care: the assays were run in different laboratories.
Matrix: plasma
Route: oral

Structure (SMILES) | system | setting | Vd/F
CC(C)(C)OC[C@@H]1C(=O)NCCN1C(=O)C[C@H](N)Cc1cc(F)c(F)cc1F | male human | 5 mg, multiple doses, steady state | 1960 L
COc1ccc([C@@H]2CN(C(=O)[C@@H](O)CO)C[C@@]2(C)[C@@H](C)O)cc1OC1CN(c2ccc(C)cn2)C1 | human | 0.5 mg, single dose, healthy volunteers | 40.7 L
COC(=O)N[C@@H](C)CNc1nccc(-c2cn(C(C)C)nc2-c2cc(Cl)cc(NS(C)(=O)=O)c2F)n1 | human | 50 mg, single dose | 260 L
N#CN1C[C@H](n2nc(-c3ccc(Oc4ccc(Cl)cn4)cc3)c(C(N)=O)c2N)CCC12CC2 | human | 600 mg, fasted | 1060 L
C[C@@H](c1ccc2nccn2c1)n1nnc2ncc(-c3cnn(C)c3)nc21 | human | 600 mg | 506 L
c1cnc2ccc(Nc3nc(NC4CC4)c4nc[nH]c4n3)cc2c1 | human | 400 mg/m², patients | 546 L
Cc1cc(Nc2cc(N3CCN(C)CC3)nc(/C=C/c3ccccc3)n2)n[nH]1 | human | 200 mg/m², patients | 2280 L
NC[C@@](O)(c1ccc(Cl)cc1)c1ccc(-c2cn[nH]c2)cc1 | human | 5 mg, patients | 1400 L
COc1cc(C(=O)NC2CCN(C)CC2)c(F)cc1Nc1ncc(C(F)(F)F)c(Oc2cccc3c2C(=O)N(C)C3)n1 | human | 50 mg, single dose, patients | 581 L
C[C@@]1(c2cc(NC(=O)c3ccc(C#N)cn3)ccc2F)C=CSC(N)=N1 | human | 3 mg, single dose | 235 L
CO[C@H]1CC[C@H](N2C(=O)CNc3ncc(-c4ccc(C(C)(C)O)nc4)nc32)CC1 | human | 15 mg, patients | 192 L
CC(C)(Sc1ccncc1-c1ccc(C#N)c2ccccc12)C(=O)O | male human | 2 mg, single dose, fasted, healthy volunteers | 394 L
